Consider eleven compounds from ChEMBL document CHEMBL2176987, “Property-based optimization of hydroxamate-based γ-lactam HDAC inhibitors to improve their metabolic stability and pharmacokinetic profiles” (J Med Chem, 2012).

Data set [1] in a line: Metabolic stability in ICR mouse liver microsomes at 1 uM measured at 30 min in absence of NADPH. The format is ADME, Microsome. Particulars: read-out: Stability. An outline of the steps: (§1)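 Test compound at 1 μM incubated with female ICR mouse liver microsomes (0.5 mg protein/mL) for 30 min at 37 °C, with or without NADPH. Result reported as % parent remaining at 30 min.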
(In general: Liver microsomes are a subcellular fraction often used to study metabolism.)

The nature of data set [2]: Metabolic stability in ICR mouse liver microsomes at 1 uM measured at 30 min in presence of NADPH. The format is ADME, Microsome. The following applies: read-out: Stability. An outline of the steps: as §1
Data set [3] can be described thus: Passive permeability of the compound by PAMPA. The format is ADME. The following applies: read-out: permeability. In outline: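 PAMPA passive diffusion with compound at a final concentration of 200 μM. Effective permeability Pe (nm/s) and membrane retention R (%) reported. Ranitidine and metoprolol served as controls.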
Background: In PAMPA a lipid-coated filter parts donor from acceptor wells.

Data set [4] can be described thus: Lipophilicity, log D of the compound. In kind it is physicochemical. The following applies: octanol/water.
Data set [5] is described as follows: Oral bioavailability in Balb/c mouse at 30 mg/kg. The format is ADME, organism-based. Particulars: in vivo. In outline:
(§2)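 Balb/c mice dosed iv at 10 mg/kg or orally (20 or 30 mg/kg). Plasma concentration–time profiles averaged over three animals per time point. Parameters come from noncompartmental analysis. Oral AUC runs 0–5 h and iv AUC runs 0 to infinity.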

Data set [6] is described as follows: Half life in Balb/c mouse at 30 mg/kg, po. In kind it is ADME, organism-based. Details: dose 30 mg/kg, route oral. Particulars: in vivo. An outline of the steps: as §2
The nature of data set [7]: Half life in Balb/c mouse at 10 mg/kg, iv. In kind it is ADME, organism-based. Also on record: dose 10 mg/kg, route intravenous. The following applies: in vivo. An outline of the steps:
as §2

Data set [8] can be described thus: Volume of distribution at steady state in Balb/c mouse at 10 mg/kg, iv. In kind it is ADME, organism-based. Details: dose 10 mg/kg, route intravenous. The following applies: in vivo, read-out: Vdss. In outline:
as §2

Data set [9] can be described thus: Clearance in Balb/c mouse at 10 mg/kg, iv. The format is ADME, organism-based. The following applies: in vivo. Details: dose 10 mg/kg, route intravenous. In outline:
as §2

The nature of data set [10]: AUC (0 to 5 hrs) in Balb/c mouse at 30 mg/kg, po. In kind it is ADME, organism-based. Also on record: dose 30 mg/kg, route oral. Particulars: plasma. An outline of the steps:
as §2

Data set [11] in a line: Cmax in Balb/c mouse at 30 mg/kg, po. The format is ADME, organism-based. Also on record: dose 30 mg/kg, route oral. Particulars: in vivo. In outline:
as §2

A short description of data set [12]: Tmax in Balb/c mouse at 30 mg/kg, po. In kind it is ADME, organism-based. Also on record: dose 30 mg/kg, route oral. Particulars: in vivo. An outline of the steps: as §2
A short description of data set [13]: Apparent permeability across apical to basolateral side in human Caco2 cells at 100 uM. In kind it is ADME, cell-based. Particulars: Caco-2. In general terms: Passage across Caco-2 layers is used to estimate intestinal permeability.
Data set [14] deals with NUGC-3. The data set is described as follows: Cytotoxicity against human NUGC3 cells assessed as growth inhibition by SRB assay. In kind it is functional.
For data set [15], the system named is HCT-15. The data set can be described thus: Cytotoxicity against human HCT15 cells assessed as growth inhibition by SRB assay. In kind it is functional.
Data set [16] relates to NCI-H23. The data set is described as follows: Cytotoxicity against human NCI-H23 cells assessed as growth inhibition by SRB assay. In kind it is functional.
Data set [17] concerns MDA-MB-231. The data set can be described thus: Cytotoxicity against human MDA-MB-231 cells assessed as growth inhibition by SRB assay. The format is functional.
Data set [18] has as its system ACHN. The data set is described as follows: Cytotoxicity against human ACHN cells assessed as growth inhibition by SRB assay. The format is functional.
Data set [19] is described as follows: AUC (0 to infinity) in Balb/c mouse at 10 mg/kg, iv. The format is ADME, organism-based. Also on record: time infinity, dose 10 mg/kg, route intravenous. Particulars: plasma. In outline:
as §2

For data set [20], the system named is PC-3. The data set is described as follows: Cytotoxicity against human PC3 cells assessed as growth inhibition by SRB assay. The format is functional, cell-based.
Data set [21] is described as follows: Inhibition of HDAC by fluorescence assay.
A short description of data set [22]: Oral bioavailability in Balb/c mouse at 20 mg/kg. The following applies: in vivo. The format is ADME, organism-based. An outline of the steps: as §2
Data set [23] can be described thus: Half life in Balb/c mouse at 20 mg/kg, po. Particulars: in vivo. The format is ADME, organism-based. Details: dose 20 mg/kg, route oral. An outline of the steps:
as §2

The nature of data set [24]: AUC (0 to 5 hrs) in Balb/c mouse at 20 mg/kg, po. In kind it is ADME, organism-based. Details: dose 20 mg/kg, route oral. The following applies: plasma. An outline of the steps:
as §2

A short description of data set [25]: Cmax in Balb/c mouse at 20 mg/kg, po. The format is ADME, organism-based. Details: dose 20 mg/kg, route oral. Particulars: in vivo. An outline of the steps:
as §2

Data set [26] is described as follows: Tmax in Balb/c mouse at 20 mg/kg, po. The format is ADME, organism-based. Also on record: dose 20 mg/kg, route oral. Particulars: in vivo. An outline of the steps: as §2

In the case of `CC(C)(C)c1ccc(CCN2CC=C(CCC(=O)NO)C2=O)cc1`, the remaining at 0.5 h, 1 µM in [1] amounted to 51%; in [2] it was 38.1%. Moreover, the Papp in [3] turned out to be 6.53 ×10⁻⁶ cm/s. Further, the logD – broadly, lipophilicity at a set pH, counting ionised and neutral species – in data set [4] was found to be 2.25.
As for `CC(C)(C)c1ccc(CCCN2CC=C(CCC(=O)NO)C2=O)cc1`, the remaining at 0.5 h, 1 µM in [1] is 57.6%; in [2] it was 35.3%. In data set [3], the Papp was determined as 1.5 ×10⁻⁶ cm/s. In [4], this compound gave a logD of 2.7.
In the same order, the values of `O=C(CCC1=CCN(CCCCc2ccc(Cl)cc2)C1=O)NO` are 34.6%, 24.9%, 0.494 ×10⁻⁶ cm/s and 2.17.
Take `O=C(CCC1=CCN(Cc2ccc(F)cc2)C1=O)NO`: the bioavailability – broadly, the share of a dose that reaches the circulation, judged against a reference dose that is usually intravenous – in [5] came out at 30.6%. Also, the half-life (as a rule, the time needed for the level to fall by half in the phase considered) in data set [6] was 1.1 h; in [7], 2.6 h. For the same compound, the Vd in data set [8] was found to be 1.8 L/kg. In addition, the clearance (as a rule, the rate of elimination divided by the concentration) in data set [9] was 130 mL/min/kg. In addition, the AUC(0-t) (commonly the area under the concentration-time curve up to a stated or last time point) at 4 h in [10] is 1180 ng·h/mL. In [11], the peak level (Cmax) was 2300 ng/mL. In [12], the Tmax (commonly the time at which the peak concentration occurs) is 0.25 h. Further, the Papp A→B (usually the apparent permeability from the apical to the basolateral side of a cell layer) at 100 µM in data set [13] worked out at 7.8 ×10⁻⁶ cm/s. In addition, the remaining at 0.5 h, 1 µM in data set [1] is 91.4%; in data set [2] it was 87.7%. For the same compound, the Papp in data set [3] amounted to 1.93 ×10⁻⁶ cm/s. In addition, in data set [4], the logD was 0.571. Besides, the GI50 (usually the concentration that inhibits growth by half) in [14] stood at 6.06 µM; in [15], 4.07 µM; in [16], 4.67 µM; in [17], 1.94 µM; in [18], 5.99 µM; in data set [20] it was 5.31 µM. The AUC(0-inf) (as a rule, total exposure, with the tail of the curve extrapolated) in data set [19] came to 1280 ng·h/mL. In addition, the concentration for half-maximal inhibition (IC50) (as a rule, the concentration needed to halve the response being measured) in data set [21] was 0.06 µM.
On to `O=C(CCC1=CCN(Cc2ccc(Br)cc2)C1=O)NO`, for which the bioavailability in data set [5] stood at 44.6%. The half-life is 3.1 h in data set [6] and 2.8 h in [7]. In addition, in data set [8], the Vd amounted to 4.1 L/kg. The clearance in data set [9] was 71.7 mL/min/kg. The compound also had an AUC(0-t) at 4 h in [10] of 3110 ng·h/mL. For the same compound, in data set [11], the highest level (Cmax) was 2710 ng/mL. Besides, the Tmax in data set [12] stood at 0.15 h. For the same compound, the remaining at 0.5 h, 1 µM in [1] came to 100%; in data set [2], 84%. Besides, in data set [3], the Papp was 1.02 ×10⁻⁶ cm/s. This compound gave a logD in data set [4] of 1.26. Moreover, in data set [19], the AUC(0-inf) came out at 2330 ng·h/mL.
As to `CC(C)(C)c1ccc(CN2CC=C(CCC(=O)NO)C2=O)cc1`, the bioavailability in data set [22] is 10.7%. For the same compound, the half-life in data set [23] is 13.6 h; in data set [7] it was 7.8 h. Also, the AUC(0-t) at 4 h in data set [24] was 739 ng·h/mL. In data set [25], the Cmax (in general, the peak of the concentration-time curve) was determined as 462 ng/mL. In addition, the Tmax in data set [26] came to 0.25 h. The Vd in data set [8] worked out at 1.6 L/kg. In addition, in data set [9], the clearance is 48.3 mL/min/kg. Moreover, the remaining at 0.5 h, 1 µM was determined as 79% in [1] and 58.2% in data set [2]. Also, the Papp in data set [3] was 2.19 ×10⁻⁶ cm/s. Moreover, in data set [4], the logD was found to be 2.1. Moreover, the GI50 was 0.72 µM in [14]; 0.57 µM in data set [15]; 0.42 µM in [16]; 0.69 µM in data set [17]; 0.86 µM in [18]; 1.83 µM in data set [20]. Besides, in [19], the AUC(0-inf) is 3440 ng·h/mL. This compound showed an IC50 in data set [21] of 0.1 µM.
In the case of `O=C(CCC1=CCN(Cc2cc(C(F)(F)F)cc(C(F)(F)F)c2)C1=O)NO`, the figures for the remaining at 0.5 h, 1 µM in [1] and in [2] were 40.5% and 35.7%, respectively. In addition, the Papp in [3] was determined as 2.83 ×10⁻⁶ cm/s. Besides, the logD in data set [4] turned out to be 2.4.
In data set [4], `N#Cc1cccc(CN2CC=C(CCC(=O)NO)C2=O)c1` gave a logD of 0.236. The GI50 was 4.12 µM in data set [14]; over 10 µM in data set [15]; 4.08 µM in data set [16]; 3.6 µM in [17]; 7.75 µM in [18]; 7.92 µM in [20]. In data set [21], this compound registered an IC50 of 0.16 µM.
`N#Cc1ccc(CN2CC=C(CCC(=O)NO)C2=O)cc1` came in with a logD in data set [4] of 0.197. In addition, the GI50 in [14] is over 10 µM; in data set [15], over 10 µM; in [16], 2.32 µM; in data set [17], 5.38 µM; in data set [18], over 10 µM; in [20], over 10 µM. The same compound displayed an IC50 in data set [21] of 0.15 µM.
`O=C(CCC1=CCN(CCc2cccc([N+](=O)[O-])c2)C1=O)NO` had a logD in data set [4] of 0.633. The GI50 is 6.57 µM in data set [14]; over 10 µM in data set [15]; 4.39 µM in data set [16]; 3.18 µM in data set [17]; 5.7 µM in [18]; 8.69 µM in [20]. Further, inhibition in data set [21] was half-maximal at 1.08 µM (IC50).
For the compound `O=C(CCC1=CCN(CCc2ccc([N+](=O)[O-])cc2)C1=O)NO`, the logD in data set [4] was 0.594. The GI50 is over 10 µM in data set [14]; over 10 µM in [15]; 7.8 µM in data set [16]; 4.97 µM in data set [17]; 8.96 µM in [18]; over 10 µM in [20]. The compound further registered an IC50 in data set [21] of 1.47 µM.
